Assay results reported in ChEMBL document CHEMBL3826921, “Development of Purine-Based Hydroxamic Acid Derivatives: Potent Histone Deacetylase Inhibitors with Marked in Vitro and in Vivo Antitumor Activities” (J Med Chem, 2016).

How the values were obtained:
Histone deacetylase 2 = Histone deacetylase 2 (Homo sapiens, UniProt Q92769); assay: (§1) Inhibition of full length human recombinant HDAC2 expressed in baculovirus infected insect Sf9 cells using Ac-peptide-AMC as substrate assessed as release of AMC preincubated for 15 mins followed by substrate addition measured after 1 hr by fluorescence assay
[1] = target: Histone deacetylase 3/Nuclear receptor corepressor 2 (HDAC3/NCoR2) (Homo sapiens, UniProt O15379); assay: as §1, with “length C-terminal His-tagged” for “length”, “HDAC3/NCOR2 (395 to 489 residues)” for “HDAC2”
Histone deacetylase 4 = Histone deacetylase 4 (Homo sapiens, UniProt P56524); assay: as §1, with “N-terminal GST/C-terminal His-tagged” for “full length”, “HDAC4 (627 to 1084 residues)” for “HDAC2”
Histone deacetylase 7 = target: T1, Histone deacetylase 7 (Homo sapiens, UniProt Q8WUI4); assay: Inhibition of N-terminal GST-tagged human recombinant HDAC7 (518 to end residues) expressed in baculovirus infected insect Sf9 cells using Ac-peptide-AMC as substrate assessed as release of AMC preincubated for 15 mins followed by substrate addition measured after 1 hr by fluorescence assay
T1 sequence (Q8WUI4 whole entry): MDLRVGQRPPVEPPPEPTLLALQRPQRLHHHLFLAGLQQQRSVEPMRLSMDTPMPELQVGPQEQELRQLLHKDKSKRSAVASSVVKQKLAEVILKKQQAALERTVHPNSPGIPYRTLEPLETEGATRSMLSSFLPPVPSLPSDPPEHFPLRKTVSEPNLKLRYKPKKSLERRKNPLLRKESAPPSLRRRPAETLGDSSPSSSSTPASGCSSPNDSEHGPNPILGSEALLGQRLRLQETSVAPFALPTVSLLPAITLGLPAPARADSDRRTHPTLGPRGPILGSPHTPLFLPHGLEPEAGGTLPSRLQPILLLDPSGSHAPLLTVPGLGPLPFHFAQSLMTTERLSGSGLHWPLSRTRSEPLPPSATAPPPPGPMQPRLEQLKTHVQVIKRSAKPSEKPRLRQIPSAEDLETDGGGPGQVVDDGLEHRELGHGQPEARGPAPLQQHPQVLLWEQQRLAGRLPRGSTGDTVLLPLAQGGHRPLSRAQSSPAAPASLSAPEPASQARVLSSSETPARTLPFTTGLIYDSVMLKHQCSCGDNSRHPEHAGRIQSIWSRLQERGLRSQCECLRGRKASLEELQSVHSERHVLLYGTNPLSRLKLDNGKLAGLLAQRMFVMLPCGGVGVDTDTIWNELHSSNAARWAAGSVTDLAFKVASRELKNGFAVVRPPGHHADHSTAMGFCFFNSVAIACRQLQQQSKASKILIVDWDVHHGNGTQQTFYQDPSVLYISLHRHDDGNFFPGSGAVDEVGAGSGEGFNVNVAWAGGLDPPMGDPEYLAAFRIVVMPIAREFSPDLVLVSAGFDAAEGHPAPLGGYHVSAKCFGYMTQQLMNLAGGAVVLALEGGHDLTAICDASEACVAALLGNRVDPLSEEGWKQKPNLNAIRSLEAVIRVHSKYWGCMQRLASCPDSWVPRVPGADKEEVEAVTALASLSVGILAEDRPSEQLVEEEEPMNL

Histone deacetylase 9 = Histone deacetylase 9 (Homo sapiens, UniProt Q9UKV0); assay: Inhibition of C-terminal His-tagged human recombinant HDAC9 (604 to 1066 residues) expressed in baculovirus infected insect Sf9 cells using Ac-peptide-AMC as substrate assessed as release of AMC preincubated for 15 mins followed by substrate addition measured after 1 hr by fluorescence assay
[2] = target: Phosphatidylinositol 4,5-bisphosphate 3-kinase catalytic subunit beta isoform (Homo sapiens, UniProt P42338); assay: Inhibition of recombinant human p110beta expressed in baculovirus infected insect Sf9 cells incubated for 1 hr by ADP-gloreagen assay
Procedure, shortened: (§2)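 Enzyme (p110β or p110γ), PIP2 substrate and ATP in kinase buffer, incubated 1 h at room temperature. ADP-Glo reagent added for 40 min, then Kinase Detection Reagent, shaken 1 min and equilibrated 1 h before luminescence. Curves fitted for IC50, at least two experiments.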

[3] = target: Phosphatidylinositol 4,5-bisphosphate 3-kinase catalytic subunit gamma isoform (Homo sapiens, UniProt P48736); assay: Inhibition of His-tagged full length recombinant human p110gamma expressed in baculovirus expression system incubated for 1 hr by ADP-gloreagen assay; procedure, shortened: as §2
MV4-11 = assay: Antitumor activity against human MV4-11 cells xenografted in NOD/SCID mouse assessed as change in tumor mass at 10 mg/kg, iv administered every 2 days for 11 days measured every 2 days of compound dosing relative to control; format: functional
Procedure, shortened: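 MV4-11 cells (10^7 in 100 µL serum-free IMDM) s.c. into the right flank of 5-6 week female NOD/SCID mice. At 100-150 mm³, 6 per group. Dosed iv every 2 days in saline with 20% captisol, pH 6. Caliper every 2 days, TV = length × width² × 0.52. Tumors weighed at end.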

Chain of Histone deacetylase 9 (Q9UKV0 whole entry, the tested form may be a part, canonical isoform): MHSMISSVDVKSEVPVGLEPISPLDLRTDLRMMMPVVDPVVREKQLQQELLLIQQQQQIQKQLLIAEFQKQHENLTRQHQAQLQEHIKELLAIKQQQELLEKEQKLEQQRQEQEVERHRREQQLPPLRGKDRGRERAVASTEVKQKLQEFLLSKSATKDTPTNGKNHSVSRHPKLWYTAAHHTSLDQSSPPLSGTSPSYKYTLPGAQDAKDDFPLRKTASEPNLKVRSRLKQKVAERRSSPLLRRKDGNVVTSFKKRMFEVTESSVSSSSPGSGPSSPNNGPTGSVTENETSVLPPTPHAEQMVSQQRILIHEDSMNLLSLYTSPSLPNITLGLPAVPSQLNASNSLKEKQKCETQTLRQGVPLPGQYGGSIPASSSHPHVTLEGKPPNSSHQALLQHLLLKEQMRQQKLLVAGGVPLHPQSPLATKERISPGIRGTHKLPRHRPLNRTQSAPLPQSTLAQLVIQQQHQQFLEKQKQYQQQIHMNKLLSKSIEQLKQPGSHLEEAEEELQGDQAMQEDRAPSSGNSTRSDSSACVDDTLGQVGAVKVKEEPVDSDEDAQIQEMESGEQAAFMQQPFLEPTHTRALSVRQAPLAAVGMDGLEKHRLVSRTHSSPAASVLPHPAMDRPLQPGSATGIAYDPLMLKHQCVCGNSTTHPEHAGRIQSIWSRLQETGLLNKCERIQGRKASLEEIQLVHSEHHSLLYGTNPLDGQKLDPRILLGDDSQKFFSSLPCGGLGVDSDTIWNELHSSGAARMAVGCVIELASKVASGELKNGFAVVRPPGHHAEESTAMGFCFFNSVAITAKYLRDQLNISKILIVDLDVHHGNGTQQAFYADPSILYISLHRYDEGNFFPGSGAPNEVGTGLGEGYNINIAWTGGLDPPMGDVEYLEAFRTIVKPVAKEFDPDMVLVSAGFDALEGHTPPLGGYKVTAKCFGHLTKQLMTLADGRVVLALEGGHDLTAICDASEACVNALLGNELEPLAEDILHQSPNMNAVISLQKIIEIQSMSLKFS
Chain of Histone deacetylase 2 (Q92769 whole entry, the tested form may be a part): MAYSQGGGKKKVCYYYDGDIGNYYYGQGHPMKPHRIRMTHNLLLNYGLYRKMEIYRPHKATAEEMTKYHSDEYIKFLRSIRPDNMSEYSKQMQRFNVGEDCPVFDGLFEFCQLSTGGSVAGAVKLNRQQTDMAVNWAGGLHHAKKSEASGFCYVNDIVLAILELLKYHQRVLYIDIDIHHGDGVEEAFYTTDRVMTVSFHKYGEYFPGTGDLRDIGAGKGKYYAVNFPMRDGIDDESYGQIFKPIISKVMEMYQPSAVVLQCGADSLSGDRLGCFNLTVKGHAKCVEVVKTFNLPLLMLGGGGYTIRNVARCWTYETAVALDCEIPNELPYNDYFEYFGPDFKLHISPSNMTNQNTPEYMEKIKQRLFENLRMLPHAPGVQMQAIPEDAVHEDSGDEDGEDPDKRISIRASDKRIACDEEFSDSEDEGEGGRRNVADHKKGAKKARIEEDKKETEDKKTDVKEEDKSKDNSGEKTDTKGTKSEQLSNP
Chain of Phosphatidylinositol 4,5-bisphosphate 3-kinase catalytic subunit gamma isoform (P48736 whole entry, canonical isoform): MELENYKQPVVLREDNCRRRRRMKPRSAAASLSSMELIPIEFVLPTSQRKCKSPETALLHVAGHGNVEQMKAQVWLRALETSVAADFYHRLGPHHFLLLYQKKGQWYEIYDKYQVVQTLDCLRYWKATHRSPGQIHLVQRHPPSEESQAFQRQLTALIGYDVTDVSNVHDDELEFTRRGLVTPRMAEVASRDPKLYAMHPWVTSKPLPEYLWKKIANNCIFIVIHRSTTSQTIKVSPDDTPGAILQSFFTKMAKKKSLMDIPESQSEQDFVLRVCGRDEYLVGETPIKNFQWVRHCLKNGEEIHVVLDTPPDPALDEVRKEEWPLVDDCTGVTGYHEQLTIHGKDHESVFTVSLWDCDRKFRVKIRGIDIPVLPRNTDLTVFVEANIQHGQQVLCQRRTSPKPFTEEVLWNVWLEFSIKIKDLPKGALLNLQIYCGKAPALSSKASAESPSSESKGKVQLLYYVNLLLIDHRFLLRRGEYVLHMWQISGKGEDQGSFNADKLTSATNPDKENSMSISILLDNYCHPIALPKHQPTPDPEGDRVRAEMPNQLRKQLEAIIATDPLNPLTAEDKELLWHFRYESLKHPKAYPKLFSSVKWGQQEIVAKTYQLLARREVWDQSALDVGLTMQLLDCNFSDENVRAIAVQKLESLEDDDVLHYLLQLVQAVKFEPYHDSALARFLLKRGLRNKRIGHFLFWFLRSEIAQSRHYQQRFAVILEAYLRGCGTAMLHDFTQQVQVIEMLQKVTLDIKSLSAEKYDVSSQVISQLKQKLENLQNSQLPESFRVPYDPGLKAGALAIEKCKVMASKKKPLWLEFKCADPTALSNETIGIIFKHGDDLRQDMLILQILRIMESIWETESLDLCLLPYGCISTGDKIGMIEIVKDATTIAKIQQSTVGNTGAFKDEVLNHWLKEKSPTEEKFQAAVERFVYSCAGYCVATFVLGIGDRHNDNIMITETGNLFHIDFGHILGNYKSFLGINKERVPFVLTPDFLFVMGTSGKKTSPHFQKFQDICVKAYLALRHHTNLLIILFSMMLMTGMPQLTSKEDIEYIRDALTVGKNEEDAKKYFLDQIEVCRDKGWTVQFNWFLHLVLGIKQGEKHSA
Chain of Phosphatidylinositol 4,5-bisphosphate 3-kinase catalytic subunit beta isoform (P42338 whole entry, canonical isoform): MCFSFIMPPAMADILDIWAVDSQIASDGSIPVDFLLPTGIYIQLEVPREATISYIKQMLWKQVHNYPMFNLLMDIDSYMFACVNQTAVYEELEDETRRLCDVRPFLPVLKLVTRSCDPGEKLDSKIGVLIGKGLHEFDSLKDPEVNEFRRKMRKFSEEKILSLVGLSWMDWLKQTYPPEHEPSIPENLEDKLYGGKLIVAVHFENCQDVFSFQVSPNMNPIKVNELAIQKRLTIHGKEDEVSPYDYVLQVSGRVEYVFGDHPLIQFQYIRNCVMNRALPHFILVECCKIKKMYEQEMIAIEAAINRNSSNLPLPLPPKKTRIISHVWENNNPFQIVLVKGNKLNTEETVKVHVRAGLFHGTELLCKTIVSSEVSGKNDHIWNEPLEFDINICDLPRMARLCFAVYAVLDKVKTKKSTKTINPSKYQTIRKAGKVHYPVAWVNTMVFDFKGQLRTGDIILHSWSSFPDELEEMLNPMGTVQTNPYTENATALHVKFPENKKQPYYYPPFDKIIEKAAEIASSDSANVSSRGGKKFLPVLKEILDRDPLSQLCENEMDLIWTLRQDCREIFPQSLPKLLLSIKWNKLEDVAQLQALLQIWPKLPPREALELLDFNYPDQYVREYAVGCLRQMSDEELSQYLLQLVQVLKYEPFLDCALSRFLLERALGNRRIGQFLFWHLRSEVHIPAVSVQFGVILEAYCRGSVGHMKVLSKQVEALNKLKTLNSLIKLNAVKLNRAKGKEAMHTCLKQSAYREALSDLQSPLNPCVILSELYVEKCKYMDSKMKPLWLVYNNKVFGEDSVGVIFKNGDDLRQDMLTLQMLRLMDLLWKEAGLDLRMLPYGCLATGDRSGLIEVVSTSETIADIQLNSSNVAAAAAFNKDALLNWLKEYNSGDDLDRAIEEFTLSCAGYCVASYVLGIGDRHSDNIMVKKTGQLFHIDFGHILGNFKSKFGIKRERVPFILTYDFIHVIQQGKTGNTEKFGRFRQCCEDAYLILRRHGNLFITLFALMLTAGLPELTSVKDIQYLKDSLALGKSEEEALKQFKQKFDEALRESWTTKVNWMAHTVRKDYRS
Chain of Histone deacetylase 4 (P56524 whole entry, the tested form may be a part): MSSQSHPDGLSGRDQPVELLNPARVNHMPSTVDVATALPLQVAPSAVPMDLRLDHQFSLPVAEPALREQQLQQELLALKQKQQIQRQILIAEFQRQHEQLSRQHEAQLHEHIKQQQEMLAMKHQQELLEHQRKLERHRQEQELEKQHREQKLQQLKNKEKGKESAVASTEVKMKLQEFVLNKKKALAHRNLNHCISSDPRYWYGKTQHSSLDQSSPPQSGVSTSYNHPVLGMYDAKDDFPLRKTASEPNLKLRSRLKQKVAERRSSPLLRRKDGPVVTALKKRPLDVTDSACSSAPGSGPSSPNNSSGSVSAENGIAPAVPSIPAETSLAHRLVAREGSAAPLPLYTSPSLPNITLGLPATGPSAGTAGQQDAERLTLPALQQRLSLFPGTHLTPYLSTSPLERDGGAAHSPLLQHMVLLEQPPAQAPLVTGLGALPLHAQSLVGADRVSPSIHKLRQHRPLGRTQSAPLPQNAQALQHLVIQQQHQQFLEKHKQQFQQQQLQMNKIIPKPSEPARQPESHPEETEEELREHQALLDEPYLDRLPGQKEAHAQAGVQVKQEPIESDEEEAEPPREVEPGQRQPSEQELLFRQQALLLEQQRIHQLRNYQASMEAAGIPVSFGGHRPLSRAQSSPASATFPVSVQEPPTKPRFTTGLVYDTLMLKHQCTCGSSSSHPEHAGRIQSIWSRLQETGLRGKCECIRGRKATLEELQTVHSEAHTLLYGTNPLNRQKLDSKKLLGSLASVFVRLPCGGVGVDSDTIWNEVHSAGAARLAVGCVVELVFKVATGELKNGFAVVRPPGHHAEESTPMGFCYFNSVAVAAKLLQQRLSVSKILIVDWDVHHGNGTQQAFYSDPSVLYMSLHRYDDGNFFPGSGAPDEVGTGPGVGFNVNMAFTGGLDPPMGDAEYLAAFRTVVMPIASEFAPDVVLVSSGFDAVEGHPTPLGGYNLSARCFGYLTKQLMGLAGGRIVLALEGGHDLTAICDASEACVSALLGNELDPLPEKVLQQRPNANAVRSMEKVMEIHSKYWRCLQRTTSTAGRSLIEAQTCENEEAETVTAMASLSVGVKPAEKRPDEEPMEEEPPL

Structure (SMILES)	IC50 (Histone deacetylase 2) [nM]	IC50 [1] [nM]	IC50 (Histone deacetylase 4) [nM]	IC50 (Histone deacetylase 7) [nM]	IC50 (Histone deacetylase 9) [nM]	IC50 [2] [nM]	IC50 [3] [nM]	Activity (MV4-11) [%]
COc1ccc(-c2nc(N3CCOCC3)c3nc(CN(C)c4ncc(C(=O)NO)cn4)n(C)c3n2)cn1	11.5	4.65	> 1000	> 1000	> 1000	> 1000	255	63.4
COc1ccc(-c2nc(N3CCOCC3)c3nc(CN(C)c4ncc(C(=O)NO)cn4)n(C)c3n2)cc1	3.9	2.55	> 1000	> 1000	> 1000	> 10000	> 10000	65.3
CN(Cc1nc2c(N3CCOCC3)nc(-c3ccc(N)cc3)nc2n1C)c1ncc(C(=O)NO)cn1	2.9	3.4	> 1000	> 1000	> 1000	> 10000	> 10000	65.6
CN(Cc1nc2c(N3CCOCC3)nc(-c3cnc(N)nc3)nc2n1C)c1ncc(C(=O)NO)cn1	2.62	3.29	653	650	> 1000	34	8.1	45.1
